SR-BI HDL uptake: inhibitors of mouse SR-BI mediated HDL lipid uptake; Q61009; ldlA[mSR-BI] CHO cells, DiI-HDL uptake fluorescence, 3 h; inhibition, % at 12.5 µM; 320,000 compounds, 0.96% hits; AID 488896;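 active means mean replicate inhibition of at least 70% and a set share of replicates each scoring 70 or more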
Target sequence (Q61009 whole entry, looked up): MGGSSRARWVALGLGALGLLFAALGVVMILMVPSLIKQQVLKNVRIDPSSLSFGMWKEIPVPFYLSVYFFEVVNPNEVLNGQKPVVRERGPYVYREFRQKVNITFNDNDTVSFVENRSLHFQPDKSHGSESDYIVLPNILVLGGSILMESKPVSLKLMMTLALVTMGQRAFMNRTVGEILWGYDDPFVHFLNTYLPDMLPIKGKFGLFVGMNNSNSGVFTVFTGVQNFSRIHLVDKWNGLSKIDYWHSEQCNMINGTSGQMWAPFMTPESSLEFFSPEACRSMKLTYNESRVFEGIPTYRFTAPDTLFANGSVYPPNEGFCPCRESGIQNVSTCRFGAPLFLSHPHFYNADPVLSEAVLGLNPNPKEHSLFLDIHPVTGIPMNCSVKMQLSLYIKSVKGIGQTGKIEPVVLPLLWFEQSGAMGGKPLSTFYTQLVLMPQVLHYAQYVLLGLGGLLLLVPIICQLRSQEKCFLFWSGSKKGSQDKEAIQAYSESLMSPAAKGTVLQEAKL
SR-BI DiI-HDL act: activators of SR-BI mediated HDL lipid uptake; CHO ldlA[mSR-BI] cells, DiI-HDL uptake fluorescence, 3 h; 100 = double the neutral-control signal; activation, % at 12.5 µM; 320,000 compounds, 0.096% hits; AID 504775;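 active means mean replicate activation of at least 60% and every replicate at or above 60%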
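Test system: SR-BI-overexpressing, LDLR-lacking CHO cells; Also added: labelled HDL, 10 µg/mL; Measured by: bottom-read cell fluorescence after medium removal, ex 550/em 595 nm; Timing: 3 h uptake period with compound, 37 °C; Buffer or medium: F12, 0.5% BSA, 25 mM HEPES; Doses: single compound concentration, delivered by pin transfer.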
SMARCA2 activ: SMARCA2 function activation, primary screen. AID 652017. 370,000 compounds, 1% hits. MG213 cells, MMTV-luciferase reporter, dexamethasone, overnight. activation, % at 9.1 µM; in the data active means activation above about 7.8%
H9c2 TAG inh: triacylglycerol accumulation inhibition; H9c2 cells, Nile Red lipid (TAG) fluorescence; cells loaded with 200 µM oleic acid; inhibition, % at 12.5 µM; 230,000 compounds, 0.66% hits; AID 651582;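 active means pattern-corrected inhibition of lipid staining of at least 50% with the nuclear-stain viability signal not falling by more than 50%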
Vif imaging: blocks HIV Vif function; inhibition, % at 7.49 µM; 340,000 compounds, 0.35% hits; HEK293T cells, Vif self-association by quenched fluorescence, imaging, 24 h; in the data active means inhibition above about 50%, passing the limit was not always enough
SMARCA2 act conf: SMARCA2 activation, confirmation screen | shares compounds with SMARCA2 activ | MG213 cells, MMTV-luciferase with dexamethasone, luminescence, overnight; MG213 cells expressing E1A, Rb sequestered; DMSO wells 0%, reference activator 100% | activation, % at 9.1 µM | 3,500 compounds, 30% hits;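 active means activation above its plate's cutoff, the mean activation of tested wells plus 3 SD, cut at about 7.9% in these data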
VP16 Luc act: GAL4-VP16 reporter activation counter-screen; shares compounds with SMARCA2 activ; HEK293 GAL4-VP16 pG5luc reporter, luciferase luminescence; scaled: DMSO wells 0%, SAHA wells 100%; activation, % at 9.1 µM; 3,500 compounds, 41% hits;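 active means activation above the solvent-only control well mean plus 3 SD, averaged across control plates, cut at about 5.2% in these data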
Each line names hits and unclear results; the compound was inactive in the other large screens (follow-up assays come after a bar, where shown). The list is not random: actives were taken first. Their share in the collection is about 2.5%.

CC(C)Nc1ccc(Nc2ccnc3cc4ccccc4cc23)cc1	SR-BI HDL uptake 77, SMARCA2 activ 12 | SMARCA2 act conf 9.1 | VP16 Luc act inactive
O=C(NCCN1CCOCC1)c1sc2cc(Cl)ccc2c1Cl	none (no result: H9c2 TAG inh)
Cc1ccccc1NC(=O)COC(=O)c1ccc(S(C)(=O)=O)c([N+](=O)[O-])c1	SMARCA2 activ 16 (no result: H9c2 TAG inh) | SMARCA2 act conf inactive | VP16 Luc act inactive
NC(=O)C1CCCN1S(=O)(=O)c1ccc2ccccc2c1 (stereo not given)	none (no result: Vif imaging)
Cc1cccc2sc(NC(=O)c3ccc(OCC4CCCO4)cc3)nc12 (stereo not given)	SMARCA2 activ 11.6 | SMARCA2 act conf inactive | VP16 Luc act inactive
O=C1NC(=O)/C(=C\c2ccc(OCc3cccc(C(=O)O)c3)c(Cl)c2)N1	SMARCA2 activ 9.0 | SMARCA2 act conf inactive | VP16 Luc act 8.4
CC(NC(=O)C12CC3CC(CC(C3)C1)C2)C(=O)N/N=C/C1=C(N2CCOCC2)C(=C\c2ccccc2)/CC1 (stereo not given)	none (no result: H9c2 TAG inh)
CN(C(=O)COC(=O)c1ccc2c(c1)OCO2)C1CCCCC1	SMARCA2 activ 9.9 | SMARCA2 act conf inactive | VP16 Luc act inactive
CCCCNC(=O)CSc1nc(CCC)nc2ccccc12	none (no result: Vif imaging)
O=[N+]([O-])c1cc(Cl)ccc1NCCNS(=O)(=O)c1ccccc1	SMARCA2 activ 16 (no result: H9c2 TAG inh) | SMARCA2 act conf inactive | VP16 Luc act inactive
CN(C)c1ccc(NC(=O)c2ccc3c(c2)nnn3C)cc1	none (no result: H9c2 TAG inh)
COc1ccc2c(ccc[n+]2[O-])c1	none
Clc1cccc(/C=N/Nc2ncnc3ccccc23)c1	SMARCA2 activ 10.0 (no result: SR-BI HDL uptake, SR-BI DiI-HDL act) | SMARCA2 act conf 14 | VP16 Luc act 15
N#CCC(=O)Nc1ccc(C(=O)OCC(=O)N=c2sccn2Cc2ccccc2Cl)cc1	none (no result: Vif imaging)
CNc1ccc(/C=C/C(=O)c2ccc(C)cc2)cc1[N+](=O)[O-]	none (no result: H9c2 TAG inh)
Cc1nnc(NC(=O)c2sc3ccccc3c2Cl)s1	none
Cc1ccc(C(CCN)c2ccco2)cc1 (stereo not given)	none
O[C@@H](Cc1ccccc1)[C@@H](/C=C/c1ccccc1)N(Cc1ccccc1)Cc1ccccc1	none (no result: SR-BI HDL uptake, SR-BI DiI-HDL act, H9c2 TAG inh, Vif imaging)
Cc1[nH]c2ccccc2c1/C=N/NC(=O)c1ccccc1	none (no result: H9c2 TAG inh)
Cc1ccc(C(=O)Nc2ccc(NC(=O)c3cccs3)cc2)cc1[N+](=O)[O-]	SMARCA2 activ 9.0 | SMARCA2 act conf inactive | VP16 Luc act inactive
CCn1c2ccccc2c2cc(NC(=O)c3ccc(C)c([N+](=O)[O-])c3)ccc21	none (no result: H9c2 TAG inh)
COc1cc(C(=O)NC2CC3CCCC(C2)N3Cc2ccccc2)cc(OC)c1OC (stereo not given)	none (no result: SR-BI HDL uptake, SR-BI DiI-HDL act)
COc1ccc(-c2cnc3c(NC=O)cc(-c4ccc(C(=O)N5CCOCC5)cc4)cn23)cc1OC	SMARCA2 activ 12 (no result: SR-BI HDL uptake, SR-BI DiI-HDL act) | SMARCA2 act conf inactive | VP16 Luc act inactive
COc1ccccc1OCCNC(=O)c1ccc(Br)cc1	SMARCA2 activ 8.8 (no result: H9c2 TAG inh) | SMARCA2 act conf inactive | VP16 Luc act inactive
Cc1nnc(SCc2nc3ccccc3s2)n1N	SMARCA2 activ 8.5 | SMARCA2 act conf 8.2 | VP16 Luc act inactive
COC(=O)c1cc(-c2ccc(C)c(C)c2)c(=O)n2c1CCC2	none (no result: SR-BI HDL uptake, SR-BI DiI-HDL act, H9c2 TAG inh, Vif imaging)
CCCOc1ccc(-c2cnc(N)s2)cc1	SMARCA2 activ 13 (no result: H9c2 TAG inh, Vif imaging) | SMARCA2 act conf inactive | VP16 Luc act 10
CC(CCN1CCC(C(O)(c2ccccc2)c2ccccc2)CC1)Oc1cc(F)cc(F)c1 (stereo not given)	none (no result: SR-BI HDL uptake, SR-BI DiI-HDL act, H9c2 TAG inh, Vif imaging)
O=c1c2cc3c(cc2[nH]c(=S)n1C1CCN(Cc2ccccc2)CC1)OCO3	none
COc1cccc(-c2cnc3c(NC=O)cc(-c4ccc(N5CCN(C)CC5)cc4)cn23)c1	SMARCA2 activ 15 (no result: SR-BI HDL uptake, SR-BI DiI-HDL act, Vif imaging) | SMARCA2 act conf 37 | VP16 Luc act inactive
CC(C)COC(=O)c1ccc2c(c1O)C(=O)c1ccccc1C2=O	SMARCA2 activ 8.7 | SMARCA2 act conf inactive | VP16 Luc act inactive
O=S(=O)(c1ccc(Br)s1)N1CCC(c2nc3ccccc3o2)CC1	none (no result: SR-BI HDL uptake, SR-BI DiI-HDL act, H9c2 TAG inh, Vif imaging)
CCOC(=O)C1=CNS(=O)(=O)NC1c1ccc(Br)cc1F (stereo not given)	none
O=C(Nc1cccnc1)/C(N=Nc1c(Cl)cccc1Cl)=C(\O)c1ccccc1	none (no result: H9c2 TAG inh)
CC(C)(C)CC(=O)O/N=C(\N)c1ccccn1	SMARCA2 activ 11 (no result: H9c2 TAG inh) | SMARCA2 act conf 8.8 | VP16 Luc act inactive
COC(=O)[C@]12C[C@H](CC(=O)NCC34CC5CC(CC(C5)C3)C4)C(=O)N(Cc3cccc4ccccc34)C1=C[C@H](COCc1ccccc1)O[C@@H]2C	none (no result: SR-BI HDL uptake, SR-BI DiI-HDL act, H9c2 TAG inh, Vif imaging)
CCOC(=O)c1c(C)[nH]c(C(=O)OC(C)C(=O)Nc2ccc(C)cc2)c1C (stereo not given)	none (no result: SR-BI HDL uptake, SR-BI DiI-HDL act)
COc1ccc(C2CC(=O)C(c3ccc(C(C)=O)cc3)=CN2Cc2ccccc2)cc1 (stereo not given)	none (no result: SR-BI HDL uptake, SR-BI DiI-HDL act, H9c2 TAG inh, Vif imaging)
CC1CCN(S(=O)(=O)c2ccc3nc(-c4ccccn4)cc(C(=O)NCCN(C)Cc4ccccc4)c3c2)CC1	SMARCA2 activ 8.3 | SMARCA2 act conf 27 | VP16 Luc act inactive
COc1ccc(C2CC(=O)C(c3ccc(Cl)cc3)=CN2Cc2ccccc2)cc1 (stereo not given)	none (no result: SR-BI HDL uptake, SR-BI DiI-HDL act, H9c2 TAG inh, Vif imaging)
CCOC(=O)c1cnn(-c2ccccc2)c1N	none (no result: H9c2 TAG inh)

High-throughput results (PubChem)
